Assay results as given in PubChem BioAssay.
Calls of active or inactive are those of the source.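 How the source made its calls, unless noted: active means inhibition above 20% together with a positive visual image hit; inconclusive means visual image hit but inhibition not above 20%; inactive means no visual image hit.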

Key:
[1] = inhibitors of TNFa-induced NFkB p65 translocation, primary screen, imaging, HUVEC, MLSMR starter and 10KST1 sets (AID 438); conditions: HUVEC TNFa-induced p65 nuclear translocation; cell count: measured here: nuclei count (cytotoxicity indicator), at 2.08 µM; inhibition: at 2 µM, stronger effect = higher value, 0% TNFa-plus-vehicle, 100% no-TNFa wells;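 further: compound added about 3h40 before a 20 min TNFalpha stimulation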;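 on inhibition: signal is the nuclear over cytoplasmic p65 intensity ratio per well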
[2] = reduction of polyQ htt aggregates in cells – imaging, exon1htt(103Q)mCFP cells, high-content imaging, primary screen (AID 483;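 active means visual image review flags a hit and inhibition of aggregation exceeds 20%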;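 further: compound exposure lasted 3 days before fixation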;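 on nuclei count: percent of the per-plate median nuclei count of sample wells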); conditions: exon1htt(103Q)mCFP cell line, aggregate imaging, at 2 µM; inhibition of aggregation: stronger effect = higher value; nuclei count: measured here: cell count, toxicity
[3] = endothelial E-selectin expression blockers – imaging, HUVEC, immunofluorescence, MLSMR starter and 10KST1 sets, primary screen (AID 487;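 active means visually confirmed hit in the image check and inhibition above 20%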;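 on inhibition: signal is fraction of cell area covered by stained E-selectin grains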;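 on nuclei count: 100% = median nuclei count of all wells on the same plate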); conditions: HUVEC TNFalpha-induced E-selectin immunofluorescence imaging, at 2 µM; inhibition: stronger effect = higher value; nuclei count: measured here: cell number, toxicity
[4] = biological target: Voltage-gated potassium channel subunit beta-2 (Rattus norvegicus) (UniProt P62483); experiment: inhibitors of rat Kvbeta2 reductase activity – biochemical, NADPH fluorescence, primary screen (AID 622;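 active means fluorescence slope higher than the sample average by over 3 SD, cut at about -0.22 in these data, passing the limit was not always enough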;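 further: slope of raw intensity against log time taken from 70 to 1610 s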); conditions: recombinant KvBeta, 4-cyanobenzaldehyde reduction, at 10 µM, stronger effect = higher value
Chain of Voltage-gated potassium channel subunit beta-2 (Rattus norvegicus) (P62483 whole entry, looked up): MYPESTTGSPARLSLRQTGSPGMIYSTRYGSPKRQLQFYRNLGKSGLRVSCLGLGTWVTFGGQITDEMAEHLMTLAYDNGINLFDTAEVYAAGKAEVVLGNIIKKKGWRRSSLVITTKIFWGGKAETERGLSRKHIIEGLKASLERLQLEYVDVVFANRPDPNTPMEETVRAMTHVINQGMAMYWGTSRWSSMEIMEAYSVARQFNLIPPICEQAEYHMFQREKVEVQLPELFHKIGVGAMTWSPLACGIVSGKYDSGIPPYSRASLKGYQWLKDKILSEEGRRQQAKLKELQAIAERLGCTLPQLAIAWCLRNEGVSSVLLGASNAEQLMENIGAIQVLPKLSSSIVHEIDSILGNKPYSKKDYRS

[5] = biological target: Voltage-gated potassium channel subunit beta-2 (Rattus norvegicus) (UniProt P62483); experiment: enhancers of rat Kvbeta2 NADPH turnover – biochemical, NADPH fluorescence, primary screen (AID 623;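 active means NADPH fluorescence slope more negative than the mean of all samples by about 3 SD, 99.7% confidence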;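 further: fluorescence intensity change per second fitted from 20 to 320 s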); conditions: Recombinant KvBeta, NADPH fluorescence decrease slope, 10 min; at 10 µM; stronger effect = lower value
[6] = biological target: Alpha-2C adrenergic receptor (Homo sapiens) (UniProt P18825); experiment: compounds altering alpha2C-coupled GIRK flux – cell-based, HEK293 alpha2C/GIRK1/2, thallium flux, primary screen (AID 624;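 active means fluorescence slope after compound addition differing from the mean of all screened samples at 99.7% confidence, in either direction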;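 further: slope of fluorescence ratio to pre-addition baseline per second over 15 to 24 s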); conditions: thallium flux BTC fluorescence, at 10 µM, actives lie on both sides
Chain of Alpha-2C adrenergic receptor (Homo sapiens) (P18825 whole entry, looked up): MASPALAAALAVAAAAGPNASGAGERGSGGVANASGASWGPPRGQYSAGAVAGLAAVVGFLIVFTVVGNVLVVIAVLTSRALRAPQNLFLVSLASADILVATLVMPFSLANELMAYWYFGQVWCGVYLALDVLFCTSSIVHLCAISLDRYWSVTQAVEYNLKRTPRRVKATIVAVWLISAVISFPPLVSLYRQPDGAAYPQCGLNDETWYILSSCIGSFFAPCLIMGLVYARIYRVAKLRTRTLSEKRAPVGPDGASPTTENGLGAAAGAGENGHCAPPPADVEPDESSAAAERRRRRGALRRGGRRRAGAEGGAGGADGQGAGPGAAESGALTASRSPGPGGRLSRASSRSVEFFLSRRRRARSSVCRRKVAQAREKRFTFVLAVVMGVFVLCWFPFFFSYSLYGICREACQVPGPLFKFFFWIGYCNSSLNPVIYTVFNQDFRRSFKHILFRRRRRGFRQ

[7] = inhibitors of larval lipid processing in zebrafish, primary screen, whole organism, PED6 fluorescence, gall bladder and intestine (AID 686;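 active means a full or partial loss of lipid-probe fluorescence in the fish gall bladder, intestine or both, judged by eye; inactive means no fluorescence loss, or compound toxic to the fish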;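 further: larvae 5 to 7 days old with five fish per well; signal comes from phospholipase A2 cleavage of quenched PED6 carried via bile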); conditions: Zebrafish larvae PED6 lipid processing, fluorescence scoring; screened at 20 µM (by protocol)
Procedure, shortened: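 Incubation: overnight exposure of larvae to compound plus PED6 / Test system: live zebrafish larvae aged 5-7 days, whole organism / Amount: 5 larvae per well / Read-out basis: visual per-well fluorescence inhibition score / Signal: visual fluorescence microscopy scoring of gall bladder, gut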

[8] = blockers of RIG-like receptor reporter activation – cell-based, Sendai virus stimulus, luciferase, 10K MLSCN set, TLR/RLR signaling modifier project, primary screen (AID 602276;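 active means inhibition at or above 50% at 10 µM; inactive means inhibition below 50%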;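 further: firefly luciferase from ISG56 promoter only with Renilla not read in this screen; 0% = Sendai virus plus DMSO and 100% = medium plus DMSO without virus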); conditions: HEK293 RL24 IRF3 luciferase reporter, at 10 µM, stronger effect = higher value
[9] = TLR3 IRF3 reporter activation blockers – cell-based, poly I:C stimulus, luciferase, 10K MLSCN set, primary screen (AID 602277;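 active means inhibition of the reporter signal at or above 50%; inactive means inhibition below 50%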); conditions: HEK293-TLR3 RL24 IRF3 luciferase reporter, at 10 µM, stronger effect = higher value

Structure (SMILES) | cell count [1] | inhibition [1] | inhibition of aggregation [2] | nuclei count [2] [%] | inhibition [3] | nuclei count [3] [%] | fluorescence slope [4] | NADPH fluorescence slope [5] | slope [6] | outcome [7] | inhibition [8] | inhibition [9]
O=C(O)CSc1ncn[nH]1 | 718 | -14.4% (inactive) | 22.9% (inactive) | 98.3 | -28.2% (inactive) | 112 | -0.454 (inactive) | -4.4e-05 (inactive) | 0.00435 (inactive) | inactive | 15.3% (inactive) | 12.4% (inactive)
Cc1ccc(S(=O)(=O)C(C#N)c2nc3ccccc3nc2OC(C)C)cc1 (centres undefined) | 493 | 0% (inactive) | -10.6% (inactive) | 103 | -79.1% (inactive) | 114 | -0.38 (inactive) | -8.6e-05 (inactive) | 0.00476 (inactive) | inactive | 9.93% (inactive) | 10.6% (inactive)
COC(=O)c1ccc(COC(=O)c2c(C)nn(Cc3ccccc3Cl)c2Cl)o1 | 431 | -20.9% (inactive) | 7% (inactive) | 73.5 | 46.3% (inactive) | 70.3 | -0.408 (inactive) | 1.7e-05 (inactive) | 0.00741 (inactive) | inactive | 17.9% (inactive) | 19.2% (inactive)
COc1cc(-c2nc(S(=O)(=O)c3ccc(C)cc3)c(N(C)C)o2)cc(OC)c1OC | 432 | -6.3% (inactive) | -5.1% (inactive) | 105 | -57% (inactive) | 108 | -0.386 (inactive) | -9.2e-05 (inactive) | 0.00686 (inactive) | inactive | -11.7% (inactive) | -7.3% (inactive)
CC(=O)N1CCc2cc(S(=O)(=O)NCCC(=O)Nc3cc(C)cc(C)c3)ccc21 | 611 | -11.5% (inactive) | 15.1% (inactive) | 97.8 | 25.9% (inactive) | 98 | -0.399 (inactive) | -8.9e-05 (inactive) | 0.00432 (inactive) | inactive | 12.9% (inactive) | 12.5% (inactive)
Cc1ccc2nc(/C(C#N)=N/O)[nH]c2c1 | 627 | -1.7% (inactive) | -7.3% (inactive) | 112 | -34.1% (inactive) | 119 | -0.376 (inactive) | -8.1e-05 (inactive) | 0.00426 (inactive) | inactive | 6.84% (inactive) | 6.68% (inactive)
Cc1ccc(NC(=O)CSc2nnc(-c3ccc(S(=O)(=O)N4CCOCC4)cc3)n2C)cc1 | 740 | -0.2% (inactive) | 0.9% (inactive) | 87 | 9.3% (inactive) | 111 | -0.384 (inactive) | -7.3e-05 (inactive) | 0.00534 (inactive) | inactive | 4.24% (inactive) | 4.26% (inactive)
CCCNC(=O)c1cc(S(=O)(=O)N2CCc3ccccc32)ccc1F | 503 | -17.2% (inactive) | 14.3% (inactive) | 74.6 | -32.7% (inactive) | 104 | -0.412 (inactive) | -7.4e-05 (inactive) | 0.00573 (inactive) | inactive | 8.07% (inactive) | 0.176% (inactive)
CCOC(=O)C1CCN(C(=O)Nc2ccc3nc(C)c(C)nc3c2)CC1 | 331 | 2% (inactive) | 26.1% (inactive) | 84.8 | -20.1% (inactive) | 90.9 | -0.00743 (active) | -2.9e-06 (inactive) | 0.00559 (inactive) | inactive | 8.11% (inactive) | 5.19% (inactive)
O=C(CSc1nc2ccccc2o1)N1CCN(C(=O)c2ccco2)CC1 | 595 | -11.5% (inactive) | 9.6% (inactive) | 102 | -19.5% (inactive) | 99.6 | -0.376 (inactive) | -5.7e-05 (inactive) | 0.00634 (inactive) | inactive | 3.77% (inactive) | 3.76% (inactive)
O=C(NCc1cccs1)c1cc2c(s1)CS(=O)(=O)C2 | 618 | -3% (inactive) | -17.1% (inactive) | 101 | -42.8% (inactive) | 113 | -0.32 (inactive) | -4.2e-06 (inactive) | 0.00763 (inactive) | inactive | 23.3% (inactive) | 87% (active)
COc1cccc(CC(=O)Nn2c(C)nc3ccccc3c2=O)c1 | 375 | 10.5% (inactive) | -8.2% (inactive) | 102 | -2% (inactive) | 115 | -0.395 (inactive) | -6e-05 (inactive) | 0.00573 (inactive) | inactive | -2.22% (inactive) | 98% (active)
O=C(CN1CCSCC1)N1CCc2[nH]c3ccc(Br)cc3c2C1 | 691 | 3.4% (inactive) | 21.5% (inactive) | 99.4 | 28.3% (inactive) | 102 | -0.384 (inactive) | -5.2e-05 (inactive) | 0.00508 (inactive) | inactive | 10.7% (inactive) | 7.8% (inactive)
COc1ccc(S(=O)(=O)NCCCN2CCOCC2)c2ccccc12 | 674 | -3.5% (inactive) | -7.8% (inactive) | 102 | -82.6% (inactive) | 100 | -0.356 (inactive) | -3.4e-05 (inactive) | 0.00569 (inactive) | inactive | 14.4% (inactive) | 19.6% (inactive)
CCN(CC(=O)Nc1ccc2c(c1)CCC2)Cc1nc2ccccc2c(=O)[nH]1 | 382 | 1.3% (inactive) | -17.4% (inactive) | 102 | -1.6% (inactive) | 102 | -0.455 (inactive) | -3.6e-05 (inactive) | 0.00524 (inactive) | inactive | 13.7% (inactive) | 14.8% (inactive)
CN(C)c1nc(Oc2ccc(N)cc2)nc(N(C)C)n1 | 362 | 2.1% (inactive) | 15.5% (inactive) | 94.2 | 27% (inactive) | 92 | -0.379 (inactive) | -7.9e-05 (inactive) | 0.00462 (inactive) | inactive | -1.54% (inactive) | -2.53% (inactive)
Cc1ccc2[nH]c3c(=O)n(CCCN4CCN(C)CC4)cnc3c2c1 | 478 | 1% (inactive) | -13.7% (inactive) | 105 | -36.8% (inactive) | 115 | -0.38 (inactive) | -2.9e-05 (inactive) | 0.0053 (inactive) | inactive | 1.24% (inactive) | 22.2% (inactive)
CCCc1cc(=O)oc2cc(C)cc(OC(=O)c3ccco3)c12 | 298 | -9% (inactive) | 14.4% (inactive) | 86 | -170% (inactive) | 108 | -0.399 (inactive) | -3.5e-05 (inactive) | 0.00456 (inactive) | inactive | -12.5% (inactive) | -18.4% (inactive)
COc1cc(S(=O)(=O)NC2CCCCC2C)ccc1Cl (centres undefined) | 691 | 4.8% (inactive) | -2% (inactive) | 114 | -69.9% (inactive) | 106 | -0.411 (inactive) | 2.4e-05 (inactive) | 0.00366 (inactive) | inactive | -3.61% (inactive) | -3.48% (inactive)
O=C(NC1CCCCC1NC(=O)c1ccco1)c1ccco1 (centres undefined) | 726 | 10.2% (inactive) | -7.6% (inactive) | 108 | 65.3% (inactive) | 112 | -0.384 (inactive) | -1.6e-05 (inactive) | 0.00439 (inactive) | inactive | -10.8% (inactive) | -8.21% (inactive)
O=S1(=O)CCN2C(=N1)SC1=C2CCN(Cc2ccccc2)C1 | 514 | -3% (inactive) | -3.2% (inactive) | 91.4 | -42.3% (inactive) | 144 | -0.434 (inactive) | -1e-05 (inactive) | 0.00453 (inactive) | inactive | 17% (inactive) | 13.7% (inactive)
COc1cccc(N2CCN(CC(=O)c3c[nH]c4ccc(OC)cc34)CC2C)c1 (centres undefined) | 508 | -6.7% (inactive) | 6% (inactive) | 85.4 | -36.3% (inactive) | 103 | -0.368 (inactive) | -3.9e-05 (inactive) | 0.00529 (inactive) | inactive | 12.4% (inactive) | 16% (inactive)
Cc1cc(C)cc(NC(=O)CN(C)S(=O)(=O)c2cnc[nH]2)c1 | 484 | 8.7% (inactive) | -24% (inactive) | 110 | 0.4% (inactive) | 100 | -0.406 (inactive) | -3.6e-05 (inactive) | 0.00489 (inactive) | inactive | 1.14% (inactive) | 2.32% (inactive)
Cc1cc(C)n(C(C)n2nc(C)cc2C)n1 | 367 | 4.3% (inactive) | -9.9% (inactive) | 110 | -37% (inactive) | 68 | -0.364 (inactive) | -6.5e-05 (inactive) | 0.00585 (inactive) | inactive | 11.8% (inactive) | 12.7% (inactive)
CC1(C)CC(=O)C2=C(C1)Nc1ccccc1N=C2 | 759 | -6.9% (inactive) | 11.9% (inactive) | 104 | 40.8% (inactive) | 94.5 | -0.483 (inactive) | -5.6e-05 (inactive) | 0.00436 (inactive) | inactive | -4.26% (inactive) | -38.2% (inactive)
CC1Oc2ccccc2N(Cc2ccccc2Cl)C1=O (centres undefined) | 630 | 15.4% (inactive) | -11.1% (inactive) | 59.5 | -90.8% (inactive) | 106 | -0.475 (inactive) | -5.9e-05 (inactive) | 0.00421 (inactive) | inactive | -20.2% (inactive) | -52.6% (inactive)
COC(=O)c1sc(S(=O)(=O)N2CCN(c3ccccc3)CC2)c(C(=O)OC)c1C | 394 | 3.6% (inactive) | -23.7% (inactive) | 76.7 | -151% (inactive) | 117 | -0.385 (inactive) | -3.6e-05 (inactive) | 0.00645 (inactive) | inactive | 19.8% (inactive) | 22.7% (inactive)
